HNF4A DNA FP: change in binding of human HNF4A to DNA, primary screen, biochemical, fluorescence polarization, FITC-DNA | Hepatocyte nuclear factor 4-alpha (Homo sapiens), P41235 | 1 h | activity change, % at 10 µM | 360,000 compounds, 0.3% hits | AID 1224865, 2016; in the data active means activity change above about 30%, passing the limit was not always enough
Target sequence (P41235 whole entry, looked up): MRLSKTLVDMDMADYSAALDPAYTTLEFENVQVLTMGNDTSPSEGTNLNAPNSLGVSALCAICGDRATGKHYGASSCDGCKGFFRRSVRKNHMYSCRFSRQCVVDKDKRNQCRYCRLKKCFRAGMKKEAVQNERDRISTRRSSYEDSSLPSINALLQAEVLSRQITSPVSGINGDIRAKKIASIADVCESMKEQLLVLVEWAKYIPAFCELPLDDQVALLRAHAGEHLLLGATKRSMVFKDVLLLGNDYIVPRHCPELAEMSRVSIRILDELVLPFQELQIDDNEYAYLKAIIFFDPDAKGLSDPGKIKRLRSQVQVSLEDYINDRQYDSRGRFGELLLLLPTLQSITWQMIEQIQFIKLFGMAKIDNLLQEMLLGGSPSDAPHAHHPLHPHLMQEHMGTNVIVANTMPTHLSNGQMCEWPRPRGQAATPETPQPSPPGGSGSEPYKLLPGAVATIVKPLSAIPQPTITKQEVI
IDE act: human IDE activators in live cells, primary screen, fluorescence polarization, HEK cells, FAbeta-B substrate; Insulin-degrading enzyme (Homo sapiens), P14735; FAbeta-B cleavage; 0% vehicle, 100% cell-free pure enzyme wells; activation, % at 5.96 µM; 340,000 compounds, 0.073% hits;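 active means activation above the mean of all tested compounds plus 3 SD, set per screening campaign, cut at about 17% in these data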
CSN deneddyl inh: inhibitors of CSN-mediated cullin deneddylation, primary screen, biochemical, fluorescence polarization, uHTS; 360,000 compounds, 0.38% hits; inhibition, % at 12.5 µM; Purified CSN, SCF-Nedd8-OG deneddylation;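 active means pattern-corrected inhibition above about 35%, with an unprinted fluorescence ratio check between 0.5 and 1.5, limit read from the data, passing the limit was not always enough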
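Assay system: purified human Csn5 enzyme expressed in HEK293T cells; measure: % inhibition; also added: SCFSkp2-Nedd8OG substrate at 10 nM final; technique: fluorescence polarization; times: reaction 90 min, room temperature; medium: Tris buffer pH 7.5, NaCl, DTT, Tween-20, trehalose, ovalbumin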
TbMetRS inhib: T. brucei MetRS inhibitors, primary screen, biochemical, luminescence; methionyl-tRNA synthetase (Trypanosoma brucei brucei); purified T. brucei MetRS, ATP depletion, Kinase-Glo luminescence; inhibition, % at 11.9 µM; 360,000 compounds, 0.4% hits; AID 624268, 2012;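 active means inhibition above a per-plate cutoff of the control wells' mean inhibition plus 3 SD, cut at about 5.5% in these data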
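Dosing: 11.9 µM compound single dose, 0.9% DMSO; Assay system: purified T. brucei MetRS enzyme; Measured by: Kinase-Glo luciferase luminescence reporting remaining unconsumed ATP; Schedule: 15 min plus 2 h at 25 °C.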
TPT1 inhibitor: Candida albicans TPT1 enzyme inhibitors, primary screen, biochemical, fluorescence polarization | tRNA 2'-phosphotransferase TPT1 (Candida albicans SC5314) | recombinant caTPT1, FP RNA substrate dephosphorylation | inhibition, % at 5 µM | 300,000 compounds, 0.81% hits;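 active means inhibition above the mean of all tested compounds plus 3 SD, set per screening campaign, cut at about 24% in these data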
IDE inh: human IDE inhibitors in live cells, primary screen, fluorescence polarization, HEK cells, FAbetaB substrate | Insulin-degrading enzyme (Homo sapiens), P14735 | FAbetaB cleavage | inhibition, % at 5.59 µM | 320,000 compounds, 0.41% hits | AID 434962, 2010;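 active means percent inhibition above the average of all tested compounds plus 3 SD, set per screening campaign, cut at about 16% in these data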;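 further: IDE supplied by intact live HEK cells; FP after avidin binding of uncleaved biotin substrate so inhibition keeps polarization high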
IDE cell inh cf: human IDE inhibitors in live cells, confirmation, fluorescence polarization, HEK cells, FAbetaB substrate; shares compounds with IDE inh; FAbetaB cleavage; inhibition, % at 5.59 µM; 1,200 compounds, 51% hits; AID 435028, 2010;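 active means mean inhibition across triplicate wells above the cutoff set by the earlier primary insulin-degrading enzyme screen, cut at about 16% in these data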
HEK cytotox: cytotoxicity in HEK cells, cytotoxicity control for IDE inhibitor project, cell-based, luminescence. HEK293 cytotoxicity, ATP luminescence. shares compounds with IDE inh. inhibition, % at 5.59 µM. 1,200 compounds, 28% hits; in the data active means inhibition above about 22%
FP fluor counter: fluorescent or optically active artefacts, dose response, artefact control for IDE inhibitor project, biochemical, fluorescence polarization; 30 tested, under 10 active; IC50, µM; shares compounds with IDE inh; FP counterscreen for fluorescent artifacts, IDE probe project; call rule not given here
A number is an active result; i = inactive; nt = no result given. This is a sample that favours compounds with a hit; in the whole collection about 1.7% have one here.

SMILES | HNF4A DNA FP | IDE act | CSN deneddyl inh | TbMetRS inhib | TPT1 inhibitor | IDE inh | IDE cell inh cf | HEK cytotox | others
CC(C)c1ccccc1-n1c(SCc2cc(=O)oc3ccc4ccccc4c23)nnc1-c1cccnc1 | i | i | i | i | i | 24 | i | i
CCOC(=O)c1c(NC(=O)COC(=O)CNC(=O)c2ccco2)sc(C(C)=O)c1C | i | i | i | i | i | 17 | i | i
Clc1cccc(-c2nnc(SCc3nc4ccccc4[nH]3)n2Cc2ccco2)c1 | i | i | i | i | i | 71 | 50 | i | FP fluor counter=i
Cc1ccc(C(=O)Nc2nc(-c3ccccn3)cs2)s1 | i | i | i | i | nt | i | nt | nt
Cc1ccc2c(c1)c1ncnc(N3CCOCC3)c1n2C | i | i | i | i | i | 17.0 | i | i
Clc1cccc(-c2nnc(SCc3nc4ccccc4[nH]3)n2-c2ccccc2)c1 | nt | nt | nt | nt | nt | nt | nt | nt | FP fluor counter=i
O=C(CSc1nnc(-c2cccc(Cl)c2)n1Cc1ccco1)Nc1ccccc1C(F)(F)F | nt | nt | nt | nt | nt | nt | nt | nt | FP fluor counter=i
O=c1onc(-c2ccccc2)c2ccccc12 | i | i | i | i | i | 16 | i | i
O=C(Nc1ccc2oc(-c3ccncc3)nc2c1)c1ccc2c(c1)OCCO2 | i | i | i | i | i | 17 | i | 33
N#Cc1ccc(CSc2nnc(-c3cccnc3)n2-c2ccccc2)cc1 | i | i | i | i | i | 19 | i | 28
CO/N=C/c1cccn1-c1nccc(N(C)C)c1C#N | i | nt | i | i | i | i | nt | nt
Cc1ccc(CCNC(=O)Cc2ccc(NC3=NC4CS(=O)(=O)CC4S3)cc2)cc1 (stereo not given) | i | i | i | i | i | 17 | i | i
Cc1ccccc1S(=O)(=O)Cc1ccc(C(=O)N2CCN(c3cccc(C)c3C)CC2)o1 | i | i | i | i | i | 17 | i | 69
COc1cc(/C=C2\SC(=Nc3ccccc3OC)NC2=O)ccc1O | i | i | i | i | i | i | nt | nt
O=C(NCC(=O)N1CC=C(c2ccccc2)CC1)c1ccc(OC(F)F)cc1 | i | i | i | i | nt | 18 | i | 55
CCOc1ccc(-n2c(SCc3ccc(C#N)cc3)nnc2-c2cccnc2)cc1 | i | i | i | i | i | i | nt | nt
Cc1ccc(NC(=O)CSc2nnc(-c3cccc(Cl)c3)n2Cc2ccco2)c(C)c1 | nt | nt | nt | nt | nt | nt | nt | nt | FP fluor counter=i
Cc1ccn2cc(-c3ccc(NC(=O)c4ccco4)cc3)nc2c1 | i | i | i | i | i | 18 | i | i
COc1ccc(O)c(C=Nc2cc(NC(C)=O)c(Cl)cc2Cl)c1 | i | i | i | i | i | i | nt | nt
Cc1ccc(NC(=O)C(C)Sc2nnc(-c3cccnc3)n2-c2ccccc2)cc1 (stereo not given) | i | i | i | i | i | 23 | i | i
C=CCC[C@H](Cc1ccc(F)cc1)C(=O)OC[C@@H](Cc1c[nH]c2ccccc12)NC(=O)[C@@H](CC=C)CC(=O)NCCO | i | i | i | i | nt | i | nt | nt
C[C@H]1CN=C(N(C)C)N1CC1CCC(C(C)(C)C)CC1 (stereo not given in full) | i | i | i | i | i | i | nt | nt
Cc1cc(C)n2c(Nc3ccc4c(c3)OCCO4)c(CC(C)C)nc2n1 | i | nt | i | i | nt | nt | nt | nt

Screens as filed in PubChem BioAssay.
